Results from PubChem BioAssay.
Active and inactive are the calls of the source.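 The calls were made as follows, unless noted: active = fluorescence slope after compound addition differing from the mean of all tested samples at 99.7% confidence, mostly higher but some lower; inactive = the rest.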 Where a SMILES comes first, the peptide text is derived from it. The star is where a group is joined. Boc = CC(C)(C)OC(=O)*

How the values were obtained:
[1] = inhibitors of TNFa-induced NFkB p65 translocation, primary screen, imaging, HUVEC, MLSMR starter and 10KST1 sets (AID 438;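 active = inhibition above 20% together with a positive visual image hit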;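 also: compound added about 3h40 before a 20 min TNFalpha stimulation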;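 as to inhibition: signal is the nuclear over cytoplasmic p65 intensity ratio per well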); conditions: HUVEC TNFa-induced p65 nuclear translocation; cell count: measured here: nuclei count (cytotoxicity indicator), at 2.08 µM; inhibition: at 2 µM, stronger effect = higher value, 0% TNFa-plus-vehicle, 100% no-TNFa wells
[2] = reduction of polyQ htt aggregates in cells – imaging, exon1htt(103Q)mCFP cells, high-content imaging, primary screen (AID 483;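 active = visual image review flags a hit and inhibition of aggregation exceeds 20%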;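 also: compound exposure lasted 3 days before fixation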;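 as to nuclei count: percent of the per-plate median nuclei count of sample wells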); conditions: exon1htt(103Q)mCFP cell line, aggregate imaging, at 2 µM; inhibition of aggregation: stronger effect = higher value; nuclei count: measured here: cell count, toxicity
[3] = endothelial E-selectin expression blockers – imaging, HUVEC, immunofluorescence, MLSMR starter and 10KST1 sets, primary screen (AID 487;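 active = visually confirmed hit in the image check and inhibition above 20%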;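 as to inhibition: signal is fraction of cell area covered by stained E-selectin grains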;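 as to nuclei count: 100% = median nuclei count of all wells on the same plate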); conditions: HUVEC TNFalpha-induced E-selectin immunofluorescence imaging, at 2 µM; inhibition: stronger effect = higher value; nuclei count: measured here: cell number, toxicity
[4] = target: Voltage-gated potassium channel subunit beta-2 (Rattus norvegicus) (UniProt P62483); assay: inhibitors of rat Kvbeta2 reductase activity – biochemical, NADPH fluorescence, primary screen (AID 622;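 active = fluorescence slope higher than the sample average by over 3 SD, cut at about -0.22 in these data, passing the limit was not always enough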;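 also: slope of raw intensity against log time taken from 70 to 1610 s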); conditions: recombinant KvBeta, 4-cyanobenzaldehyde reduction, at 10 µM, stronger effect = higher value
[5] = target: Voltage-gated potassium channel subunit beta-2 (Rattus norvegicus) (UniProt P62483); assay: enhancers of rat Kvbeta2 NADPH turnover – biochemical, NADPH fluorescence, primary screen (AID 623;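 active = NADPH fluorescence slope more negative than the mean of all samples by about 3 SD, 99.7% confidence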;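 also: fluorescence intensity change per second fitted from 20 to 320 s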); conditions: Recombinant KvBeta, NADPH fluorescence decrease slope, 10 min; at 10 µM; stronger effect = lower value
[6] = target: Muscarinic acetylcholine receptor M4 (Homo sapiens) (UniProt P08173); assay: M4-linked GIRK flux change, two-sided – cell-based, HEK293 M4/GIRK, thallium flux, BTC-AM, M4 allosteric agonist project, primary screen (AID 625); conditions: at 10 µM, actives lie on both sides;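 also: thallium influx through GIRK channels coupled to M4 in HEK293 cells with BTC-AM dye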
How it was run: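 Material: M4/GIRK1/GIRK2 stable HEK293 cell line. Medium: pH 7.3 thallium assay buffer. Dosing: single compound concentration, 10 µM final. Schedule: 1 h dye loading, 2 min kinetic read. Measured by: kinetic fluorescence with BTC-AM dye. Read-out: post-addition slope, 15–24 s, of baseline-normalized fluorescence. Benchmarks: carbachol and DMSO controls.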

[7] = blockers of RIG-like receptor reporter activation – cell-based, Sendai virus stimulus, luciferase, 10K MLSCN set, TLR/RLR signaling modifier project, primary screen (AID 602276;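 active = inhibition at or above 50% at 10 µM; inactive = inhibition below 50%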;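 also: firefly luciferase from ISG56 promoter only with Renilla not read in this screen; 0% = Sendai virus plus DMSO and 100% = medium plus DMSO without virus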); conditions: HEK293 RL24 IRF3 luciferase reporter, at 10 µM, stronger effect = higher value
[8] = TLR3 IRF3 reporter activation blockers – cell-based, poly I:C stimulus, luciferase, 10K MLSCN set, primary screen (AID 602277;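 active = inhibition of the reporter signal at or above 50%; inactive = inhibition below 50%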); conditions: HEK293-TLR3 RL24 IRF3 luciferase reporter, at 10 µM, stronger effect = higher value

Chain of Muscarinic acetylcholine receptor M4 (Homo sapiens) (P08173 whole entry, looked up): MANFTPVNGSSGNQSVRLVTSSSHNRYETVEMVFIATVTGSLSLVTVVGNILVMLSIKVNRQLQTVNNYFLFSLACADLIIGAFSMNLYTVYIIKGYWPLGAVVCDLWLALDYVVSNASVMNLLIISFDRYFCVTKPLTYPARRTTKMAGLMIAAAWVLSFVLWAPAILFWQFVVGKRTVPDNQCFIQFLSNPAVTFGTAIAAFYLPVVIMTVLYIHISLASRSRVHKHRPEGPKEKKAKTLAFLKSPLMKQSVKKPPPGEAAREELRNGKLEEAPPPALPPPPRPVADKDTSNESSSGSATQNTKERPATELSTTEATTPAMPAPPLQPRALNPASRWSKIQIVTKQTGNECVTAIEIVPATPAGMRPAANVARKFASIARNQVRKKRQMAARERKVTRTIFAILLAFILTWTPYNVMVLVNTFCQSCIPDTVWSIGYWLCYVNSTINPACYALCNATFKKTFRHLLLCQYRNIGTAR
Chain of Voltage-gated potassium channel subunit beta-2 (Rattus norvegicus) (P62483 whole entry, looked up): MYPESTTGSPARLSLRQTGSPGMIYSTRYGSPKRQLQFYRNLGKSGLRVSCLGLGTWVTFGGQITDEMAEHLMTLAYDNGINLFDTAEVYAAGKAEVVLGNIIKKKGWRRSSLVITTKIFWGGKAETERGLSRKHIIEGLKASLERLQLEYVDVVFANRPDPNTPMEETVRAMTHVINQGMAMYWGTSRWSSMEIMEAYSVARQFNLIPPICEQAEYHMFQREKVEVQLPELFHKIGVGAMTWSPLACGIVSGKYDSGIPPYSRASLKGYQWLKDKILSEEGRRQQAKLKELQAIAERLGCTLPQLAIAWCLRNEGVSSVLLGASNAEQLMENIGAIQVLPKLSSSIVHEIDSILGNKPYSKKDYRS

| SMILES | cell count [1] | inhibition [1] | inhibition of aggregation [2] | nuclei count [2] [%] | inhibition [3] | nuclei count [3] [%] | fluorescence slope [4] | NADPH fluorescence slope [5] | fluorescence slope [6] | inhibition [7] | inhibition [8] |
| --- | --- | --- | --- | --- | --- | --- | --- | --- | --- | --- | --- |
| CC(C)CC(NC(=O)OC(C)(C)C)C(=O)NC(C(=O)NC(C)C(N)=O)C(C)C (stereo not drawn) (Boc-Leu-Val-Ala-NH2; configuration not given here) | 342 | 4.6% (inactive) | 4.4% (inactive) | 116 | -20.6% (inactive) | 117 | -0.573 (inactive) | -1.3e-05 (inactive) | 0.00562 (inactive) | -9.68% (inactive) | 17.1% (inactive) |
| O=C(CN1C(=O)COc2ccccc21)NCCCN1CCc2ccccc2C1 | 698 | -5.4% (inactive) | -7.3% (inactive) | 106 | -13.4% (inactive) | 106 | -0.625 (inactive) | 1.2e-05 (inactive) | 0.00746 (inactive) | 11.3% (inactive) | 33.1% (inactive) |
| Cn1cc(C(=O)NC2CCCCCCC2)c(=O)c2cc(S(=O)(=O)N3CCCC3)ccc21 | 614 | 3.5% (inactive) | 8.6% (inactive) | 109 | -3.4% (inactive) | 106 | -0.319 (inactive) | -4.1e-05 (inactive) | 0.00744 (inactive) | 10.2% (inactive) | 24.5% (inactive) |
| O=c1oc2ccccc2c(N2CCCCC2)c1CN1CCCCC1 | 731 | -5.4% (inactive) | -7.2% (inactive) | 108 | 25.6% (inactive) | 104 | -0.549 (inactive) | -6.2e-05 (inactive) | 0.00538 (inactive) | -13.6% (inactive) | -1.22% (inactive) |
| CCOc1cccc(OCCOCCN2CCCC2)c1 | 802 | 0.5% (inactive) | 2.1% (inactive) | 79.5 | -29.7% (inactive) | 103 | -0.229 (inactive) | -1.9e-05 (inactive) | 0.00581 (inactive) | 14.6% (inactive) | 13.2% (inactive) |
| Cn1c(Cc2csc(N)n2)nnc1SCC(=O)NC1CCCCC1 | 662 | -3.3% (inactive) | -15.2% (inactive) | 101 | 16.6% (inactive) | 91 | -0.479 (inactive) | 1.7e-05 (inactive) | 0.00433 (inactive) | 4.63% (inactive) | -2.17% (inactive) |
| CCCCc1ccc(NC(=O)c2c(C)noc2C)cc1 | 451 | -2.5% (inactive) | 0.1% (inactive) | 109 | 47.3% (inactive) | 95.2 | -0.563 (inactive) | -0.000106 (inactive) | 0.00365 (inactive) | -8.01% (inactive) | -38.5% (inactive) |
| CC(C)n1c(=NC(=O)c2ccco2)c(C#N)cc2c(=O)n3ccccc3cc21 | 378 | 1.7% (inactive) | -20.7% (inactive) | 104 | -45.7% (inactive) | 112 | -0.576 (inactive) | 3.1e-06 (inactive) | 0.00331 (inactive) | -23.8% (inactive) | -8.73% (inactive) |
| CN(CC(=O)N1CCN(c2ccc(F)cc2)CC1)S(=O)(=O)c1ccc(F)cc1 | 389 | -5.2% (inactive) | -9.8% (inactive) | 103 | -100% (inactive) | 121 | -0.595 (inactive) | -6.1e-05 (inactive) | 0.00279 (inactive) | 11.3% (inactive) | -4.19% (inactive) |
| CCCCOc1ccc(-c2nnn(CC(=O)NCc3ccco3)n2)cc1 | 457 | 3.9% (inactive) | -61.8% (inactive) | 18.8 | -62% (inactive) | 104 | -0.523 (inactive) | -0.000212 (inactive) | 0.00448 (inactive) | 30.6% (inactive) | -15.6% (inactive) |
| Cc1nnc(C)c2c(C)n(-c3ccc(Br)cc3)c(C)c12 | 305 | 2.5% (inactive) | -3.9% (inactive) | 104 | -47.7% (inactive) | 111 | -0.497 (inactive) | -4.6e-05 (inactive) | 0.00472 (inactive) | 18% (inactive) | 27.9% (inactive) |
| CCOc1ccccc1N1CCN(c2nc(N)c(C#N)c(CC#N)c2C#N)CC1 | 687 | -1.7% (inactive) | -18.6% (inactive) | 88.7 | -68.9% (inactive) | 105 | -0.592 (inactive) | -1e-05 (inactive) | 0.00416 (inactive) | 20.4% (inactive) | 17.9% (inactive) |
| COc1ccccc1C1/C(=C(\O)c2c(C)nc3c(C)cccn23)C(=O)C(=O)N1CCCN(C)C (stereo not drawn) | 530 | -2.6% (inactive) | -6.8% (inactive) | 110 | 35.1% (inactive) | 121 | -0.298 (inactive) | -5.5e-05 (inactive) | 0.00521 (inactive) | 10.7% (inactive) | 20.7% (inactive) |
| CCc1nnc(NC(=O)c2cccc(C(=O)Nc3nnc(CC)s3)n2)s1 | 700 | -23.3% (inactive) | 13.6% (inactive) | 120 | -18.7% (inactive) | 107 | -0.398 (inactive) | -3.4e-05 (inactive) | 0.00556 (inactive) | -5.37% (inactive) | -13.7% (inactive) |
| CCCn1c(SCC(=O)Nc2cc(C)on2)nc2c1c(=O)n(C)c(=O)n2C | 400 | 6.8% (inactive) | 3.2% (inactive) | 95.2 | -36.6% (inactive) | 152 | -0.551 (inactive) | -2.8e-05 (inactive) | 0.00431 (inactive) | -5.89% (inactive) | 0.557% (inactive) |
| O=C(Nc1nc2ccc(S(=O)(=O)N3CCCC3)cc2s1)C1CCCO1 (stereo not drawn) | 504 | -12.6% (inactive) | -7.9% (inactive) | 55.6 | 28.1% (inactive) | 93.1 | -0.455 (inactive) | -4.6e-05 (inactive) | 0.00425 (inactive) | 14.9% (inactive) | 15.2% (inactive) |
| CC(C)(C)OC(=O)N1CC(O)CC1C(=O)OCC(=O)c1ccc(Cl)cc1 (stereo not drawn) | 445 | -7.4% (inactive) | 22.1% (inactive) | 105 | -22.9% (inactive) | 103 | -0.316 (inactive) | -6e-05 (inactive) | 0.00558 (inactive) | 8.08% (inactive) | 19.4% (inactive) |
| COc1ccc2nc(NC(=O)C(NS(=O)(=O)c3cccs3)C(C)C)sc2c1 (stereo not drawn) | 365 | 0.9% (inactive) | -16.1% (inactive) | 97.8 | -222% (inactive) | 104 | -0.532 (inactive) | 1.5e-05 (inactive) | 0.00546 (inactive) | 17.4% (inactive) | 21% (inactive) |
| COc1ccc(C(C)(C)C)cc1NC(=O)Nc1ccc2c(c1)OCO2 | 433 | 2.7% (inactive) | 7.4% (inactive) | 102 | -13.1% (inactive) | 96.8 | -0.577 (inactive) | -8.3e-06 (inactive) | 0.0063 (inactive) | -6.55% (inactive) | -2.75% (inactive) |
| COc1ccccc1-c1coc2c(CN3CCN(CCO)CC3)c(O)ccc2c1=O | 615 | -0.2% (inactive) | -9.4% (inactive) | 102 | -16% (inactive) | 105 | -0.027 (active) | 5.8e-06 (inactive) | 0.0043 (inactive) | 12.9% (inactive) | 5.54% (inactive) |
| COc1cc(CC(=O)Nc2ncc(C)s2)cc(OC)c1OC | 524 | -6.7% (inactive) | 20.3% (inactive) | 78.3 | -68.3% (inactive) | 113 | -0.501 (inactive) | 7.8e-05 (inactive) | 0.00592 (inactive) | 19.3% (inactive) | 18.5% (inactive) |
| O=C(Cn1ccc2ccccc2c1=O)NCCC(=O)NC1CCN(Cc2ccccc2)CC1 | 661 | -8.5% (inactive) | 2.9% (inactive) | 83.9 | -130% (inactive) | 129 | -0.486 (inactive) | -0.000203 (inactive) | 0.00456 (inactive) | -8.1% (inactive) | 0.132% (inactive) |
| COc1cccc2cc(C(=O)n3ccc(C)n3)c(=O)oc12 | 297 | -8% (inactive) | -15.2% (inactive) | 93.5 | 10.9% (inactive) | 88.2 | -0.409 (inactive) | 1.2e-05 (inactive) | 0.00485 (inactive) | 13.4% (inactive) | 12.3% (inactive) |
| N/C(Cn1nnc(-c2ccccc2)n1)=N\O | 707 | 5.4% (inactive) | -14.8% (inactive) | 108 | 12.5% (inactive) | 114 | -0.463 (inactive) | 2.3e-05 (inactive) | 0.00645 (inactive) | -16.8% (inactive) | 89.1% (active) |
| CCOC(=O)c1ccccc1NC(=O)CSc1nc2c(c(=O)n(C)c(=O)n2C)n1C | 718 | -6.2% (inactive) | -10.4% (inactive) | 107 | 12.3% (inactive) | 102 | -0.444 (inactive) | 3e-05 (inactive) | 0.00588 (inactive) | 18.4% (inactive) | 25% (inactive) |
| Cc1cccc(CS(=O)(=O)Cc2ccc(C(=O)NCC3CCCO3)o2)c1 (stereo not drawn) | 450 | 4.5% (inactive) | 13.6% (inactive) | 99.3 | -36.2% (inactive) | 112 | -0.582 (inactive) | 9.9e-06 (inactive) | 0.00601 (inactive) | -2% (inactive) | 8.02% (inactive) |
| CCCN1C(=O)SC(CC(=O)Nc2ccc(Br)cc2)C1=O (stereo not drawn) | 246 | -7.8% (inactive) | -2.4% (inactive) | 96.5 | -47.8% (inactive) | 104 | -0.444 (inactive) | 2.7e-05 (inactive) | 0.00512 (inactive) | -2.25% (inactive) | 7.35% (inactive) |
| CCSC1=C(C#N)C(c2cccc(OC)c2)CC(=O)N1 (stereo not drawn) | 667 | -14.3% (inactive) | -16.9% (inactive) | 101 | -70.7% (inactive) | 114 | -0.496 (inactive) | -3.8e-05 (inactive) | 0.00475 (inactive) | 14.9% (inactive) | 11.6% (inactive) |
